{"source": "paper PMC5634372", "about": "(International Journal of Nanomedicine, 2017)", "key": {"MDA-MB-231 xenografts": {"tested_on": "MDA-MB-231 xenografts", "assay": "Xenograft model of TNBC, tumor growth", "assay_type": "in vivo, SCID mice", "conditions": "10 mg/kg iv twice a week for 2 weeks, vs vehicle control", "summary_of_the_method": "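Female SCID mice (7–8 weeks) given s.c. rear-flank 1×10^6 MDA-MB-231 cells in 0.1 mL 50% Matrigel. At 100 mm3, randomized (eight per group). Dosed via tail vein twice weekly for 2 weeks with free or SMA-micelle test compound, or vehicle (100 μL; SMA in NaOH, pH 7.4). Tumor volume (L×W×H) by electronic calipers, two independent measurements bi-weekly. Euthanized day 24.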"}, "TNBC cell lines": {"tested_on": "TNBC cell lines", "conditions": "cited from earlier work"}, "[1]": {"tested_on": "xenograft model of colon cancer", "conditions": "cited from earlier work"}}, "data": [{"smiles": "COc1cc(C=C2CN(C)CC(=Cc3cc(OC)c(OC)c(OC)c3)C2=O)cc(OC)c1OC", "note": "[RL71, 3,5-bis(3,4,5-trimethoxybenzylidene)-1-methylpiperidine-4-one]", "values": [{"measurement": "tumor growth", "setting": "MDA-MB-231 xenografts", "value": "unable to suppress tumor growth"}, {"measurement": "apoptosis and cell cycle effect", "setting": "TNBC cell lines; 1 µM, several TNBC cell lines", "value": "induced apoptosis and elicited G2/M phase cell cycle arrest"}, {"measurement": "cytotoxic potency relative to curcumin", "setting": "TNBC cell lines; greater than curcumin", "value": 20, "unit": "fold"}, {"measurement": "body weight", "setting": "[1]; 4 mg/kg, after 15 days", "value": "nonsignificant loss of body weight"}, {"measurement": "tumor growth", "setting": "[1]; 4 mg/kg/day intraperitoneally for 14 days", "value": "significantly suppressed tumor growth"}, {"measurement": "liver or spleen weight", "setting": "[1]; intraperitoneal administration for 2 weeks", "value": "did not alter liver or spleen weight"}, {"measurement": "growth rate of colon tumors following treatment", "setting": "[1]; over 15 days, 4 mg/kg/day ip", "value": 400, "unit": "%"}]}]}
